Results as given in ChEMBL document CHEMBL1138564, “Microwave-induced synthesis and anti-microbial activities of 7,10,11,12-tetrahydrobenzo[c]acridin-8(9H)-one derivatives” (2009).
Values after ≈ are worked out from the molar mass of the structure shown. Active and inactive are the calls of the source. The calls are words filed in the database; no cut-off is given here.

Tests used:
[1] = test system: Escherichia coli; assay: Antimicrobial activity against Escherichia coli NCIM 2065 at 1000 ug/disk after 24 hrs by disk diffusion method; assay type: functional; details: NCIM 2065, 24 h, read-out: DIZ
Outline: (§1)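 Disc diffusion on Mueller–Hinton agar. 100 µl of bacterial suspension at 10⁸ CFU/ml is spread on the plate. Discs carry test compounds at two loadings, dissolved in DMSO; DMSO alone serves as negative control. Ofloxacin disc is the positive reference. Plates are incubated at 37 °C for 24 h, and the inhibition zone diameter is measured.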

[2] = test system: Bacillus subtilis; assay: Antimicrobial activity against Bacillus subtilis NCIM 2063 at 500 ug/disk after 24 hrs by disk diffusion method; assay type: functional; details: NCIM 2063, 24 h, read-out: DIZ; outline: as §1
[3] = test system: Bacillus subtilis; assay: Antimicrobial activity against Bacillus subtilis NCIM 2063 at 1000 ug/disk after 24 hrs by disk diffusion method; assay type: functional; details: NCIM 2063, 24 h, read-out: DIZ; outline: as §1
[4] = test system: Bacillus cereus; assay: Antimicrobial activity against Bacillus cereus NCIM 2155 at 500 ug/disk after 24 hrs by disk diffusion method; assay type: functional; details: NCIM 2155, 24 h, read-out: DIZ; outline: as §1
[5] = test system: Bacillus cereus; assay: Antimicrobial activity against Bacillus cereus NCIM 2155 at 1000 ug/disk after 24 hrs by disk diffusion method; assay type: functional; details: NCIM 2155, 24 h, read-out: DIZ; outline: as §1
[6] = test system: Aliivibrio fischeri; assay: Antimicrobial activity against Vibrio fischeri NCIM 2154 at 500 ug/disk after 24 hrs by disk diffusion method; assay type: functional; details: NCIM 2154, 24 h, read-out: DIZ
Outline: (§2)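 Disc diffusion. 100 µl of bacterial suspension at 10⁸ CFU/ml was spread on Mueller–Hinton agar. Discs loaded with test compound dissolved in DMSO were placed on the lawn, with a DMSO-only disc as negative control. Plates were incubated at 37 °C for 24 h, and the inhibition zone diameter was measured.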

[7] = test system: Rhodococcus corynebacterioides; assay: Antimicrobial activity against Corynebacterium rubrum NCIM 2252 at 500 ug/disk after 24 hrs by disk diffusion method; assay type: functional; details: Rhodococcoides corynebacterioides; outline: as §1
[8] = test system: Salmonella typhimurium; assay: Antimicrobial activity against Salmonella Typhimurium NCIM 2501 at 1000 ug/disk after 24 hrs by disk diffusion method; assay type: functional, Salmonella enterica subsp. enterica serovar Typhimurium; details: Salmonella enterica, NCIM 2501, 24 h; read-out: DIZ; outline: as §2
[9] = test system: Salmonella typhimurium; assay: Antimicrobial activity against Salmonella Typhimurium NCIM 2501 at 500 ug/disk after 24 hrs by disk diffusion method; assay type: functional, Salmonella enterica subsp. enterica serovar Typhimurium; details: Salmonella enterica, NCIM 2501, 24 h; read-out: DIZ; outline: as §2
[10] = test system: Rhodococcus corynebacterioides; assay: Antimicrobial activity against Corynebacterium rubrum NCIM 2252 at 1000 ug/disk after 24 hrs by disk diffusion method; assay type: functional; details: Rhodococcoides corynebacterioides; outline: as §1
[11] = test system: Staphylococcus; assay: Antimicrobial activity against Staphylococcus albus NCIM 2178 at 500 ug/disk after 24 hrs by disk diffusion method; assay type: functional; outline: as §2
[12] = test system: Staphylococcus; assay: Antimicrobial activity against Staphylococcus albus NCIM 2178 at 1000 ug/disk after 24 hrs by disk diffusion method; assay type: functional; outline: as §2
[13] = test system: Proteus vulgaris; assay: Antimicrobial activity against Proteus vulgaris NCIM 2027 at 500 ug/disk after 24 hrs by disk diffusion method; assay type: functional; outline: as §1
[14] = test system: Proteus vulgaris; assay: Antimicrobial activity against Proteus vulgaris NCIM 2027 at 1000 ug/disk after 24 hrs by disk diffusion method; assay type: functional; outline: as §1
[15] = test system: Aspergillus flavus; assay: Antimicrobial activity against Aspergillus flavus NCIM 902 at 500 ug/disk after 72 hrs by disk diffusion method; assay type: functional; details: NCIM 902, 72 h, read-out: DIZ
Outline: (§3)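 Disc diffusion on Sabouraud's dextrose agar. 100 µl of fungal suspension at 10⁶ CFU/ml is spread on the plate. Discs carry test compounds at two loadings in DMSO; DMSO alone is the negative control. Clotrimazole disc is the positive reference. Plates are incubated at 27 °C for 72 h, and the zone of inhibition diameter is measured.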

[16] = test system: Aspergillus flavus; assay: Antimicrobial activity against Aspergillus flavus NCIM 902 at 1000 ug/disk after 72 hrs by disk diffusion method; assay type: functional; details: NCIM 902, 72 h, read-out: DIZ; outline: as §3
[17] = test system: Rhodotorula mucilaginosa; assay: Antimicrobial activity against Rhodotorula rubra NCIM 3174 at 500 ug/disk after 72 hrs by disk diffusion method; assay type: functional; details: NCIM 3174, 72 h, read-out: DIZ
Outline: (§4)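 Fungal disc diffusion. 100 µl of suspension at 10⁶ CFU/ml was spread on Sabouraud's dextrose agar. Discs carrying test compound in DMSO were applied, with a DMSO-only disc as negative control. Plates were incubated at 27 °C for 72 h, and the zone of inhibition diameter was measured.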

[18] = test system: Rhodotorula mucilaginosa; assay: Antimicrobial activity against Rhodotorula rubra NCIM 3174 at 1000 ug/disk after 72 hrs by disk diffusion method; assay type: functional; details: NCIM 3174, 72 h, read-out: DIZ; outline: as §4
[19] = test system: Aspergillus fumigatus; assay: Antimicrobial activity against Aspergillus fumigatus NCIM 902 at 500 ug/disk after 72 hrs by disk diffusion method; assay type: functional; outline: as §3
[20] = test system: Aspergillus parasiticus; assay: Antimicrobial activity against Aspergillus parasiticus NCIM 904 at 1000 ug/disk after 72 hrs by disk diffusion method; assay type: functional; details: NCIM 904, 72 h, read-out: DIZ; outline: as §3
[21] = test system: Penicillium chrysogenum; assay: Antimicrobial activity against Penicillium chrysogenum NCIM 707 at 500 ug/disk after 72 hrs by disk diffusion method; assay type: functional; outline: as §3
[22] = test system: Lipomyces lipofer; assay: Antimicrobial activity against Lipomyces lipofer NCIM 3252 at 1000 ug/disk after 72 hrs by disk diffusion method; assay type: functional; details: NCIM 3252, 72 h, read-out: DIZ; outline: as §3
[23] = test system: Klebsiella aerogenes; assay: Antimicrobial activity against Klebsiella aerogenes NCIM 2239 at 500 ug/disk after 24 hrs by disk diffusion method; assay type: functional; outline: as §1
[24] = test system: Pseudomonas aeruginosa; assay: Antimicrobial activity against Pseudomonas aeruginosa NCIM 2200 at 1000 ug/disk after 24 hrs by disk diffusion method; assay type: functional; outline: as §1
[25] = test system: Pseudomonas aeruginosa; assay: Antimicrobial activity against Pseudomonas aeruginosa NCIM 2200 at 500 ug/disk after 24 hrs by disk diffusion method; assay type: functional; outline: as §2
[26] = test system: Aspergillus flavus; assay: Antimicrobial activity against Aspergillus flavus NCIM 902 after 72 hrs by serial dilution method; assay type: functional; details: NCIM 535, 72 h, in the assay text read “NCIM 535” for “NCIM 902”
Outline: (§5)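 MIC by broth dilution in Sabouraud's dextrose broth, only for fungi sensitive in disc diffusion. Two-fold serial dilutions of compounds are made in 1 ml broth per tube, range 3.9 to 1000. Inoculated tubes are incubated at 27 °C for 72 h.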

[27] = test system: Rhodotorula mucilaginosa; assay: Antimicrobial activity against Rhodotorula rubra NCIM 3174 after 72 hrs by serial dilution method; assay type: functional; details: NCIM 3174, 72 h
Outline: (§6)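 MIC by broth dilution in Sabouraud's dextrose broth, run only on fungi found sensitive in the disc assay. Twofold serial dilutions were made in 1 ml broth per tube, covering 3.9 to 1000. Inoculated tubes were incubated at 27 °C for 72 h.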

[28] = test system: Aspergillus parasiticus; assay: Antimicrobial activity against Aspergillus parasiticus NCIM 904 after 72 hrs by serial dilution method; assay type: functional; details: NCIM 904, 72 h; outline: as §5
[29] = test system: Trichoderma viride; assay: Antimicrobial activity against Trichoderma viride NCIM 1195 after 72 hrs by serial dilution method; assay type: functional; details: NCIM 1195, 72 h; outline: as §6
[30] = test system: Trichoderma viride; assay: Antimicrobial activity against Trichoderma viride NCIM 1195 at 1000 ug/disk after 72 hrs by disk diffusion method; assay type: functional; details: NCIM 1195, 72 h, read-out: DIZ; outline: as §4
[31] = test system: Escherichia coli; assay: Antimicrobial activity against Escherichia coli NCIM 2065 after 24 hrs by serial dilution method; assay type: functional; details: NCIM 2065, 24 h
Outline: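 Broth dilution MIC in nutrient broth, run only for organisms found sensitive in disc diffusion. Compounds are two-fold serially diluted in 1 ml sterile broth per tube, spanning 3.9 to 1000. Inoculated tubes are incubated at 37 °C for 24 h.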

[32] = test system: Aliivibrio fischeri; assay: Antimicrobial activity against Vibrio fischeri NCIM 2154 after 24 hrs by serial dilution method; assay type: functional; details: NCIM 2154, 24 h

| MIC [26] | MIC [27] | MIC [28] | MIC [29] | Structure (SMILES) | zone of inhibition at 1000 µg/disc [1] | zone of inhibition at 500 µg/disc [2] | zone of inhibition at 1000 µg/disc [3] | zone of inhibition at 500 µg/disc [4] | zone of inhibition at 1000 µg/disc [5] | zone of inhibition at 500 µg/disc [6] | zone of inhibition at 1000 µg/disc [8] | zone of inhibition at 500 µg/disc [9] | zone of inhibition at 500 µg/disc [15] | zone of inhibition at 1000 µg/disc [16] | zone of inhibition at 500 µg/disc [17] | zone of inhibition at 1000 µg/disc [18] | diameter of the inhibition zone (DIZ) [19] | zone of inhibition at 1000 µg/disc [20] | diameter of the inhibition zone (DIZ) [21] | zone of inhibition at 1000 µg/disc [22] | also measured |
| --- | --- | --- | --- | --- | --- | --- | --- | --- | --- | --- | --- | --- | --- | --- | --- | --- | --- | --- | --- | --- | --- |
| 62.5 µg/mL (≈ 161 µM) | 15.6 µg/mL (≈ 40.2 µM) | 62.5 µg/mL (≈ 161 µM) | 125 µg/mL (≈ 322 µM) | CC1(C)CC(=O)C2=C(C1)Nc1c(ccc3ccccc13)C2c1ccccc1Cl (centres undefined) | 8 mm | 7 mm | 8 mm | 8 mm | 11 mm | 7 mm | 13 mm | 10 mm | 8 mm | 10 mm | 10 mm | 13 mm | inactive | 10 mm | inactive | 10 mm | diameter of the inhibition zone (DIZ) [7]: inactive; diameter of the inhibition zone (DIZ) [10]: inactive; diameter of the inhibition zone (DIZ) [11]: inactive; diameter of the inhibition zone (DIZ) [12]: inactive; diameter of the inhibition zone (DIZ) [13]: inactive; diameter of the inhibition zone (DIZ) [14]: inactive; diameter of the inhibition zone (DIZ) [23]: inactive; diameter of the inhibition zone (DIZ) [24]: inactive; diameter of the inhibition zone (DIZ) [25]: inactive; zone of inhibition at 1000 µg/disc [30]: 8 mm; MIC [31]: 125 µg/mL (≈ 322 µM); MIC [32]: 62.5 µg/mL (≈ 161 µM) |
| 31.2 µg/mL (≈ 84.4 µM) | 3.9 µg/mL (≈ 10.6 µM) | 7.8 µg/mL (≈ 21.1 µM) | 31.2 µg/mL (≈ 84.4 µM) | CC1(C)CC(=O)C2=C(C1)Nc1c(ccc3ccccc13)C2c1ccc(O)cc1 (centres undefined) | 12 mm | 7 mm | 10 mm | 9 mm | 11 mm | 7 mm | 11 mm | 9 mm | 9 mm | 12 mm | 21 mm | 23 mm | inactive | 14 mm | inactive | 10 mm | zone of inhibition at 500 µg/disc ([7]; NCIM 2252, 24 h, read-out: DIZ): 7 mm; zone of inhibition at 1000 µg/disc ([10]; NCIM 2252, 24 h, read-out: DIZ): 10 mm; zone of inhibition at 500 µg/disc ([11]; NCIM 2178, 24 h, read-out: DIZ): 7 mm; zone of inhibition at 1000 µg/disc ([12]; NCIM 2178, 24 h, read-out: DIZ): 8 mm; zone of inhibition at 500 µg/disc ([13]; NCIM 2027, 24 h, read-out: DIZ): 7 mm; zone of inhibition at 1000 µg/disc ([14]; NCIM 2027, 24 h, read-out: DIZ): 9 mm; zone of inhibition at 500 µg/disc ([23]; NCIM 2239, 24 h, read-out: DIZ): 9 mm; zone of inhibition at 1000 µg/disc ([24]; NCIM 2200, 24 h, read-out: DIZ): 9 mm; zone of inhibition at 500 µg/disc ([25]; NCIM 2200, 24 h, read-out: DIZ): 7 mm; zone of inhibition at 1000 µg/disc [30]: 12 mm; MIC [31]: 31.2 µg/mL (≈ 84.4 µM); MIC [32]: 125 µg/mL (≈ 338 µM) |
